The text below walks through data of ChEMBL document CHEMBL1144529, “A library of novel hydroxamic acids targeting the metallo-protease family: design, parallel synthesis and screening” (Bioorg Med Chem, 2007).

The target in this assay is T1, Aminopeptidase N (Sus scrofa, UniProt P15145).
T1 sequence (P15145 whole entry): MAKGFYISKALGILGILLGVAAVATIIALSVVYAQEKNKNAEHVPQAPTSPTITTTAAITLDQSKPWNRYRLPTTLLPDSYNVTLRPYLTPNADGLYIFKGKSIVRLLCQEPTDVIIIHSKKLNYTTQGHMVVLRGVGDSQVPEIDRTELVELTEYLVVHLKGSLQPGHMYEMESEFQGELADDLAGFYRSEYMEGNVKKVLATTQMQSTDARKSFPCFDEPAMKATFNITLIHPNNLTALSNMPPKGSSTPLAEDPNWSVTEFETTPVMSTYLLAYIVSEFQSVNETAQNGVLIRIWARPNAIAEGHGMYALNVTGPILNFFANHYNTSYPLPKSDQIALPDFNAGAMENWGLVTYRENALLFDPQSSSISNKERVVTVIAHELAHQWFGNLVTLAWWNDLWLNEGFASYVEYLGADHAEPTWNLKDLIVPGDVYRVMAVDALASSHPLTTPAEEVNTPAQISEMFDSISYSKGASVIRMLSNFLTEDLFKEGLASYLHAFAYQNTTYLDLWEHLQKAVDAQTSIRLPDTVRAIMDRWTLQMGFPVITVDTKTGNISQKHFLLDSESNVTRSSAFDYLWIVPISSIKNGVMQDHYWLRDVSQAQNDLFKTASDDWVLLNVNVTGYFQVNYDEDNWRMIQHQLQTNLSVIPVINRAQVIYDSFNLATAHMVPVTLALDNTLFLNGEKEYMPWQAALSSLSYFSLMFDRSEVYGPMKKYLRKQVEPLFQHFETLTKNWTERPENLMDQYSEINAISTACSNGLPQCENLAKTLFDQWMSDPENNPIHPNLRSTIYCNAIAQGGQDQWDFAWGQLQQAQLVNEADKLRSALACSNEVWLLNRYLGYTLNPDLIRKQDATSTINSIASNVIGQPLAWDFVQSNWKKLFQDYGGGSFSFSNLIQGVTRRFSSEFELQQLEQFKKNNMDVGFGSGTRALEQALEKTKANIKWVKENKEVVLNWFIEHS
The experiment in a line: Inhibition of microsomal […] aminopeptidase in pig kidney. Summed up: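 Porcine kidney microsomal APN, ammonium sulfate suspension diluted 600-fold in Tris-HCl (25 mM, pH 7.4). Activity compared with enzyme run without inhibitor.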
`O=C(NO)C(Cc1ccccc1)C(=O)NCc1ccccc1` (centres undefined) registered an IC50 of more than 10000 nM.

As to `CC(C)CC(C(=O)NO)C(=O)NCCCc1ccccc1` (centres undefined), the IC50 turned out to be 528 nM. In turn, `CC(C)CC(C(=O)NO)C(=O)NCCc1ccccc1` (centres undefined) had an IC50 of 984 nM. To `CC(C)CC(C(=O)NO)C(=O)NCc1ccc(Cl)cc1` (centres undefined) belongs 2520 nM; to `CC(C)CC(C(=O)NO)C(=O)NCc1ccccc1` (centres undefined), 590 nM; to `CC(C)CC(C(=O)NO)C(=O)NCCCCc1ccccc1` (centres undefined), 82 nM. Then `O=C(NO)C(Cc1cccc(Oc2ccccc2)c1)C(=O)NCc1ccccc1` (centres undefined), with more than 10000 nM; and `CC(C)CC(C(=O)NO)C(=O)N1CCC(Cc2ccccc2)CC1` (centres undefined), with 452 nM. Then `O=C(NO)C(Cc1ccccc1)C(=O)NCCCCc1ccccc1` (centres undefined), with more than 10000 nM; and `Cn1c(CC(C(=O)NO)C(=O)NCc2ccccc2)nc2ccccc21` (centres undefined), with 718 nM; and `O=C(NO)C(Cc1cccc(Oc2ccccc2)c1)C(=O)NCCCCc1ccccc1` (centres undefined), with more than 10000 nM. In the case of `CC(C)CC(C(=O)NO)C(=O)NC1CCc2ccccc2C1` (centres undefined), the IC50 was found to be 3040 nM. To `CC(C)CC(C(=O)NO)C(=O)NCc1cccc(Oc2ccccc2)c1` (centres undefined) belongs 443 nM; to `CC(C)CC(C(=O)NO)C(=O)NCc1ccc(F)cc1` (centres undefined), 3000 nM.

The term IC50 denotes the point on the concentration scale where inhibition reaches its midpoint. High values mean weaker potency, low ones greater potency.
